Converted amounts (≈) assume the structure as drawn. The source made the active and inactive calls. No cut-off for these calls is given here.
What follows are compounds tested on Staphylococcus aureus (assay: Antibacterial activity against Staphylococcus aureus ATCC 6538 after 24 to 48 hrs by twofold serial dilution method). Settings: not given.
Type: functional
In short: (§1)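 Broth microdilution in Müller–Hinton broth. DMSO stocks at 800 were diluted twofold from 400 down to 6.25. Wells received 10^6 CFU/mL bacterial suspension and were incubated at 36 °C for 24–48 h, with controls. MIC was read per well. Duplicate assays; run only for compounds giving inhibition zones ≥14 mm.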

SMILES | MIC [µg/mL]
Clc1ccc(/C=C/n2nnc(-c3ccccc3)n2)cc1 | 100 (≈ 354 µM)
O=C(COC(Cn1nnnc1Cc1ccccc1)c1ccc(Cl)cc1)NNC(=S)Nc1ccccc1 (stereo not drawn) | 100 (≈ 192 µM)
NNC(=O)COC(Cn1nnc(-c2ccccc2)n1)c1ccc(Cl)cc1 (stereo not drawn) | 100 (≈ 268 µM)

What follows are compounds tested on Bacillus subtilis (assay: Antibacterial activity against Bacillus subtilis NRRL B-14819 after 24 to 48 hrs by twofold serial dilution method). Settings: not given.
Type: functional
In short: as §1

SMILES | MIC [µg/mL]
Clc1ccc(/C=C/n2nnc(-c3ccccc3)n2)cc1 | ≥ 200
O=C(COC(Cn1nnnc1Cc1ccccc1)c1ccc(Cl)cc1)NNC(=S)Nc1ccccc1 (stereo not drawn) | ≥ 200
NNC(=O)COC(Cn1nnc(-c2ccccc2)n1)c1ccc(Cl)cc1 (stereo not drawn) | ≥ 200

These compounds were tested on Micrococcus luteus (assay: Antibacterial activity against Micrococcus luteus ATCC 21881 after 24 to 48 hrs by twofold serial dilution method). Settings: not given.
Type: functional
In short: as §1

SMILES | MIC [µg/mL]
Clc1ccc(/C=C/n2nnc(-c3ccccc3)n2)cc1 | ≥ 200
O=C(COC(Cn1nnnc1Cc1ccccc1)c1ccc(Cl)cc1)NNC(=S)Nc1ccccc1 (stereo not drawn) | 100 (≈ 192 µM)
NNC(=O)COC(Cn1nnc(-c2ccccc2)n1)c1ccc(Cl)cc1 (stereo not drawn) | ≥ 200

What follows are compounds tested on Escherichia coli (assay: Antibacterial activity against Escherichia coli ATCC 25922 after 24 to 48 hrs by twofold serial dilution method). Settings: not given.
Type: functional
In short: as §1

SMILES | MIC [µg/mL]
Clc1ccc(/C=C/n2nnc(-c3ccccc3)n2)cc1 | 100 (≈ 354 µM)
O=C(COC(Cn1nnnc1Cc1ccccc1)c1ccc(Cl)cc1)NNC(=S)Nc1ccccc1 (stereo not drawn) | 100 (≈ 192 µM)
NNC(=O)COC(Cn1nnc(-c2ccccc2)n1)c1ccc(Cl)cc1 (stereo not drawn) | ≥ 200

Each compound was assayed on Pseudomonas aeruginosa (assay: Antibacterial activity against Pseudomonas aeruginosa ATCC 27853 after 24 to 48 hrs by twofold serial dilution method). Settings: not given.
Type: functional
In short: as §1

SMILES | MIC [µg/mL]
Clc1ccc(/C=C/n2nnc(-c3ccccc3)n2)cc1 | ≥ 200
O=C(COC(Cn1nnnc1Cc1ccccc1)c1ccc(Cl)cc1)NNC(=S)Nc1ccccc1 (stereo not drawn) | ≥ 200
NNC(=O)COC(Cn1nnc(-c2ccccc2)n1)c1ccc(Cl)cc1 (stereo not drawn) | ≥ 200

These compounds were tested on Klebsiella pneumoniae (assay: Antibacterial activity against Klebsiella pneumoniae isolate after 24 to 48 hrs by twofold serial dilution method). Settings: not given.
Type: functional
In short: as §1

SMILES | MIC [µg/mL]
Clc1ccc(/C=C/n2nnc(-c3ccccc3)n2)cc1 | ≥ 200
O=C(COC(Cn1nnnc1Cc1ccccc1)c1ccc(Cl)cc1)NNC(=S)Nc1ccccc1 (stereo not drawn) | ≥ 200
NNC(=O)COC(Cn1nnc(-c2ccccc2)n1)c1ccc(Cl)cc1 (stereo not drawn) | ≥ 200

These compounds were tested on Candida tropicalis (assay: Antifungal activity against Candida tropicalis isolate after 72 hrs by twofold serial dilution method). Settings: not given.
Type: functional, organism-based

SMILES | Activity
Clc1ccc(/C=C/n2nnc(-c3ccccc3)n2)cc1 | inactive
O=C(COC(Cn1nnnc1Cc1ccccc1)c1ccc(Cl)cc1)NNC(=S)Nc1ccccc1 (stereo not drawn) | inactive
NNC(=O)COC(Cn1nnc(-c2ccccc2)n1)c1ccc(Cl)cc1 (stereo not drawn) | inactive

The compounds below were run on Pichia kudriavzevii (assay: Antifungal activity against Candida krusei isolate after 72 hrs by twofold serial dilution method). Settings: not given.
Type: functional, organism-based

SMILES | Activity
Clc1ccc(/C=C/n2nnc(-c3ccccc3)n2)cc1 | inactive
O=C(COC(Cn1nnnc1Cc1ccccc1)c1ccc(Cl)cc1)NNC(=S)Nc1ccccc1 (stereo not drawn) | inactive
NNC(=O)COC(Cn1nnc(-c2ccccc2)n1)c1ccc(Cl)cc1 (stereo not drawn) | inactive

What follows are compounds tested on Aspergillus niger (assay: Antifungal activity against Aspergillus niger isolate after 72 hrs by twofold serial dilution method). Settings: not given.
Type: functional, organism-based

SMILES | Activity
Clc1ccc(/C=C/n2nnc(-c3ccccc3)n2)cc1 | inactive
O=C(COC(Cn1nnnc1Cc1ccccc1)c1ccc(Cl)cc1)NNC(=S)Nc1ccccc1 (stereo not drawn) | inactive
NNC(=O)COC(Cn1nnc(-c2ccccc2)n1)c1ccc(Cl)cc1 (stereo not drawn) | inactive

What follows are compounds tested on Trichophyton rubrum (assay: Antifungal activity against Trichophyton rubrum isolate after 72 hrs by twofold serial dilution method). Settings: not given.
Type: functional, organism-based

SMILES | Activity
Clc1ccc(/C=C/n2nnc(-c3ccccc3)n2)cc1 | inactive
O=C(COC(Cn1nnnc1Cc1ccccc1)c1ccc(Cl)cc1)NNC(=S)Nc1ccccc1 (stereo not drawn) | inactive
NNC(=O)COC(Cn1nnc(-c2ccccc2)n1)c1ccc(Cl)cc1 (stereo not drawn) | inactive

What follows are compounds tested on Mus musculus (assay: Anticonvulsant activity in Wister albino mouse assessed as protection against subcutaneous metrazole-induced seizures at 100 mg/kg, ip administered 30 mins before metrazole challenge measured after 30 mins). Settings: route intraperitoneal.
Type: functional
In short: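 Wistar albino mice, either sex, 25–30 g, 3 months old, in groups of six. Compounds in DMSO were given ip at 30, 100 or 300 mg/kg; vehicle-only controls. After 30 min, metrazole 100 mg/kg in DMSO was injected sc at the posterior midline. Protection meant absence of any clonic spasm lasting ≥5 s; scored as protected/tested.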

SMILES | Activity [%]
OC(Cn1nnc(-c2ccccc2)n1)c1ccc(Cl)cc1 (stereo not drawn) | 0

These compounds were tested on Mus musculus (assay: Anticonvulsant activity in Wister albino mouse assessed as protection against maximal electroshock-induced seizures at 100 mg/kg, ip administered 30 mins before metrazole challenge measured after 30 mins). Settings: route intraperitoneal.
Type: functional

SMILES | Activity [%]
OC(Cn1nnc(-c2ccccc2)n1)c1ccc(Cl)cc1 (stereo not drawn) | 0

Each compound was assayed on Staphylococcus aureus (assay: Antibacterial activity against Staphylococcus aureus ATCC 6538 at 1 mg/mL after 24 hrs by agar diffusion method). Settings: ATCC 6538, 24 h, read-out: Diameter of inhibition zone.
Type: functional
In short: (§2)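 Agar disc diffusion: 5 mm sterile paper discs soaked in 1 mg/mL test solution in DMSO were placed on agar seeded with the organism, in triplicate, with a DMSO-only control. Bacterial plates were incubated at 37 °C for 24 h and fungal plates for 7 days. Read-out was the average inhibition-zone diameter in mm. Fungi were clinical isolates.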

SMILES | zone of inhibition at 1000 µg/mL [mm]
Clc1ccc(/C=C/n2nnc(-c3ccccc3)n2)cc1 | ≥ 14
O=C(COC(Cn1nnnc1Cc1ccccc1)c1ccc(Cl)cc1)NNC(=S)Nc1ccccc1 (stereo not drawn) | ≥ 14

What follows are compounds tested on Bacillus subtilis (assay: Antibacterial activity against Bacillus subtilis NRRL B-14819 at 1 mg/mL after 24 hrs by agar diffusion method). Settings: read-out: Diameter of inhibition zone.
Type: functional
In short: as §2

SMILES | zone of inhibition at 1000 µg/mL [mm]
Clc1ccc(/C=C/n2nnc(-c3ccccc3)n2)cc1 | ≥ 14
O=C(COC(Cn1nnnc1Cc1ccccc1)c1ccc(Cl)cc1)NNC(=S)Nc1ccccc1 (stereo not drawn) | ≥ 14

These compounds were tested on Micrococcus luteus (assay: Antibacterial activity against Micrococcus luteus ATCC 21881 at 1 mg/mL after 24 hrs by agar diffusion method). Settings: ATCC 21881, 24 h, read-out: Diameter of inhibition zone.
Type: functional
In short: as §2

SMILES | zone of inhibition at 1000 µg/mL [mm]
Clc1ccc(/C=C/n2nnc(-c3ccccc3)n2)cc1 | ≥ 14
O=C(COC(Cn1nnnc1Cc1ccccc1)c1ccc(Cl)cc1)NNC(=S)Nc1ccccc1 (stereo not drawn) | ≥ 14

These compounds were tested on Escherichia coli (assay: Antibacterial activity against Escherichia coli ATCC 25922 at 1 mg/mL after 24 hrs by agar diffusion method). Settings: ATCC 25922, 24 h, read-out: Diameter of inhibition zone.
Type: functional
In short: as §2

SMILES | zone of inhibition at 1000 µg/mL [mm]
Clc1ccc(/C=C/n2nnc(-c3ccccc3)n2)cc1 | ≥ 14
O=C(COC(Cn1nnnc1Cc1ccccc1)c1ccc(Cl)cc1)NNC(=S)Nc1ccccc1 (stereo not drawn) | ≥ 14

What follows are compounds tested on Pseudomonas aeruginosa (assay: Antibacterial activity against Pseudomonas aeruginosa ATCC 27853 at 1 mg/mL after 24 hrs by agar diffusion method). Settings: ATCC 27853, 24 h, read-out: Diameter of inhibition zone.
Type: functional
In short: as §2

SMILES | zone of inhibition at 1000 µg/mL [mm]
Clc1ccc(/C=C/n2nnc(-c3ccccc3)n2)cc1 | ≥ 14
O=C(COC(Cn1nnnc1Cc1ccccc1)c1ccc(Cl)cc1)NNC(=S)Nc1ccccc1 (stereo not drawn) | ≥ 14

These compounds were tested on Klebsiella pneumoniae (assay: Antibacterial activity against Klebsiella pneumoniae isolate at 1 mg/mL after 24 hrs by agar diffusion method). Settings: read-out: Diameter of inhibition zone.
Type: functional
In short: as §2

SMILES | zone of inhibition at 1000 µg/mL [mm]
Clc1ccc(/C=C/n2nnc(-c3ccccc3)n2)cc1 | ≥ 14
O=C(COC(Cn1nnnc1Cc1ccccc1)c1ccc(Cl)cc1)NNC(=S)Nc1ccccc1 (stereo not drawn) | ≥ 14

Each compound was assayed on Candida albicans (assay: Antifungal activity against Candida albicans isolate at 1 mg/mL after 7 days by twofold serial dilution method). Settings: 168 h, read-out: Diameter of inhibition zone.
Type: functional

SMILES | zone of inhibition at 1000 µg/mL [mm]
Clc1ccc(/C=C/n2nnc(-c3ccccc3)n2)cc1 | ≥ 14
O=C(COC(Cn1nnnc1Cc1ccccc1)c1ccc(Cl)cc1)NNC(=S)Nc1ccccc1 (stereo not drawn) | ≥ 14

Each compound was assayed on Aspergillus fumigatus (assay: Antifungal activity against Aspergillus fumigatus isolate at 1 mg/mL after 7 days by agar diffusion method). Settings: 168 h, read-out: Diameter of inhibition zone.
Type: functional
In short: as §2

SMILES | zone of inhibition at 1000 µg/mL [mm]
Clc1ccc(/C=C/n2nnc(-c3ccccc3)n2)cc1 | ≥ 14
O=C(COC(Cn1nnnc1Cc1ccccc1)c1ccc(Cl)cc1)NNC(=S)Nc1ccccc1 (stereo not drawn) | ≥ 14

Source: ChEMBL document CHEMBL1152796, “Azole antimicrobial pharmacophore-based tetrazoles: synthesis and biological evaluation as potential antimicrobial and anticonvulsant agents” (Bioorg Med Chem, 2009)
